Among the data in ChEMBL document CHEMBL4219235, “Novel fatty acid chain modified GLP-1 derivatives with prolonged in vivo glucose-lowering ability and balanced glucoregulatory activity” (Bioorg Med Chem, 2018) are EC50 and Activity values, retold here.

As a reminder, the EC50 is the concentration that produces a half-maximal response.

Data set [1] deals with Glucagon-like peptide 1 receptor (Homo sapiens, UniProt P43220). The data set is described as follows: Agonist activity at recombinant human GLP1 receptor expressed in HEK293 cells assessed as cAMP accumulation by TR-FRET assay. The data set is classed as functional, cell-based. (Changes in cAMP serve as a functional read-out for many G protein-coupled receptors.)
Chain of Glucagon-like peptide 1 receptor (P43220 whole entry): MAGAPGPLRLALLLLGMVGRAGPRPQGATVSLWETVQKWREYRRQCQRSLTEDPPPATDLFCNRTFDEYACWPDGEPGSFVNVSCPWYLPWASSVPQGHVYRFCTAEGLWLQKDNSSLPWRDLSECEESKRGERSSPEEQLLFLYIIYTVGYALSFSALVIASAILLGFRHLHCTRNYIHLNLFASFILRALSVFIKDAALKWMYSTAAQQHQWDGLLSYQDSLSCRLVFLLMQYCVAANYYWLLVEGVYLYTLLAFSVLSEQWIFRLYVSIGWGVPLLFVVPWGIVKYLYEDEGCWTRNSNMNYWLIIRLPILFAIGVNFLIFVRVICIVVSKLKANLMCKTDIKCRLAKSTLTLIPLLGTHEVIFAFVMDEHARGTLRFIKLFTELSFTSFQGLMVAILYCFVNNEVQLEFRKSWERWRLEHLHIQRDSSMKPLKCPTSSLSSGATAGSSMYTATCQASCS
In data set [2] the target is Albumin (Homo sapiens, UniProt P02768). The experiment in a line: Binding affinity to human serum albumin after 3 hrs by LC-MS/MS analysis. On the set-up: concentration or dose not given beside the values. The gist of the method:
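HSA was coupled to NHS-activated Sepharose (6–7 mg HSA/mL wet resin); an inactivated albumin-free resin served as control. Peptide (100 µg/mL in PBS) was incubated with each resin for 3 h at 25 °C. After centrifugation, unbound peptide in the supernatant was quantified by LC-MS/MS.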

Chain of Albumin (P02768 whole entry): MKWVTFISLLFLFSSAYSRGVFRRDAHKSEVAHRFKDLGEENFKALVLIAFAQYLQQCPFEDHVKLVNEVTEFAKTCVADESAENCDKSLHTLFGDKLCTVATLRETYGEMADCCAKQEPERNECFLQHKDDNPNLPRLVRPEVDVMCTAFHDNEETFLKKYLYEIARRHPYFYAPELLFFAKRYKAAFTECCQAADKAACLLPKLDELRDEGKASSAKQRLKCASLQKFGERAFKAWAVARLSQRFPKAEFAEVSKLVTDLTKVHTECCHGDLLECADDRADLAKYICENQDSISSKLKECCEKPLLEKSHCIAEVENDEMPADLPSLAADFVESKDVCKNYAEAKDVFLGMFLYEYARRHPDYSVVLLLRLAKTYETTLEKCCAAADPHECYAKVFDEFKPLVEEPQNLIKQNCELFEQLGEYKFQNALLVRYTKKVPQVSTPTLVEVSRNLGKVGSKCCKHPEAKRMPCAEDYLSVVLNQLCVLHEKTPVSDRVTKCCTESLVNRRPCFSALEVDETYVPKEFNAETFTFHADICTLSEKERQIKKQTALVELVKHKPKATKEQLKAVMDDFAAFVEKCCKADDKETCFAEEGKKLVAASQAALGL

Consider `CC[C@H](C)[C@H](NC(=O)[C@H](Cc1ccccc1)NC(=O)[C@H](CCC(=O)O)NC(=O)[C@H](CCCCN)NC(=O)[C@H](C)NC(=O)[C@H](C)NC(=O)[C@H](CCC(N)=O)NC(=O)CNC(=O)[C@H](CCC(=O)O)NC(=O)[C@H](CC(C)C)NC(=O)[C@H](Cc1ccc(O)cc1)NC(=O)[C@H](CO)NC(=O)[C@H](CSC1CC(=O)N(CCC(=O)O)C1=O)NC(=O)[C@@H](NC(=O)[C@H](CC(=O)O)NC(=O)[C@H](CO)NC(=O)[C@@H](NC(=O)[C@H](Cc1ccccc1)NC(=O)[C@@H](NC(=O)CNC(=O)[C@H](CCC(=O)O)NC(=O)CNC(=O)[C@@H](N)Cc1cnc[nH]1)[C@@H](C)O)[C@@H](C)O)C(C)C)C(=O)N[C@@H](C)C(=O)N[C@@H](Cc1c[nH]c2ccccc12)C(=O)N[C@@H](CC(C)C)C(=O)N[C@H](C(=O)N[C@@H](CCCCN)C(=O)NCC(=O)N[C@@H](CCCNC(=N)N)C(N)=O)C(C)C` (stereo partly drawn), for which the EC50 in data set [1] was found to be 0.0056 nM. This compound also gave an Activity in data set [2] of 28.5%.

With `CC[C@H](C)[C@H](NC(=O)[C@H](Cc1ccccc1)NC(=O)[C@H](CCC(=O)O)NC(=O)[C@H](CCCCN)NC(=O)[C@H](C)NC(=O)[C@H](C)NC(=O)[C@H](CCC(N)=O)NC(=O)CNC(=O)[C@H](CCC(=O)O)NC(=O)[C@H](CC(C)C)NC(=O)[C@H](Cc1ccc(O)cc1)NC(=O)[C@H](CO)NC(=O)[C@H](CSC1CC(=O)N(CCCCCCCCCCCC(=O)O)C1=O)NC(=O)[C@@H](NC(=O)[C@H](CC(=O)O)NC(=O)[C@H](CO)NC(=O)[C@@H](NC(=O)[C@H](Cc1ccccc1)NC(=O)[C@@H](NC(=O)CNC(=O)[C@H](CCC(=O)O)NC(=O)CNC(=O)[C@@H](N)Cc1cnc[nH]1)[C@@H](C)O)[C@@H](C)O)C(C)C)C(=O)N[C@@H](C)C(=O)N[C@@H](Cc1c[nH]c2ccccc12)C(=O)N[C@@H](CC(C)C)C(=O)N[C@H](C(=O)N[C@@H](CCCCN)C(=O)NCC(=O)N[C@@H](CCCNC(=N)N)C(N)=O)C(C)C` (stereo partly drawn), the EC50 in data set [1] is 0.0263 nM. The same compound returned an Activity in data set [2] of 65.1%.

Take `CC[C@H](C)[C@H](NC(=O)[C@H](Cc1ccccc1)NC(=O)[C@H](CCC(=O)O)NC(=O)[C@H](CCCCN)NC(=O)[C@H](C)NC(=O)[C@H](C)NC(=O)[C@H](CCC(N)=O)NC(=O)CNC(=O)[C@H](CCC(=O)O)NC(=O)[C@H](CC(C)C)NC(=O)[C@H](Cc1ccc(O)cc1)NC(=O)[C@H](CO)NC(=O)[C@H](CO)NC(=O)[C@@H](NC(=O)[C@H](CC(=O)O)NC(=O)[C@H](CO)NC(=O)[C@@H](NC(=O)[C@H](Cc1ccccc1)NC(=O)[C@@H](NC(=O)CNC(=O)[C@H](CCC(=O)O)NC(=O)CNC(=O)[C@@H](N)Cc1cnc[nH]1)[C@@H](C)O)[C@@H](C)O)C(C)C)C(=O)N[C@@H](C)C(=O)N[C@@H](Cc1c[nH]c2ccccc12)C(=O)N[C@@H](CC(C)C)C(=O)N[C@H](C(=O)N[C@@H](CCCCN)C(=O)NCC(=O)N[C@@H](CCCNC(=N)N)C(=O)N[C@@H](CSC1CC(=O)N(CCCCCC(=O)O)C1=O)C(N)=O)C(C)C` (stereo partly drawn): in data set [1], the EC50 turned out to be 0.0093 nM. The Activity in data set [2] came out at 34.1%.

For the compound `CC[C@H](C)[C@H](NC(=O)[C@H](Cc1ccccc1)NC(=O)[C@H](CCC(=O)O)NC(=O)[C@H](CCCCN)NC(=O)[C@H](C)NC(=O)[C@H](C)NC(=O)[C@H](CCC(N)=O)NC(=O)CNC(=O)[C@H](CCC(=O)O)NC(=O)[C@H](CC(C)C)NC(=O)[C@H](Cc1ccc(O)cc1)NC(=O)[C@H](CO)NC(=O)[C@H](CSC1CC(=O)N(CCCCCC(=O)O)C1=O)NC(=O)[C@@H](NC(=O)[C@H](CC(=O)O)NC(=O)[C@H](CO)NC(=O)[C@@H](NC(=O)[C@H](Cc1ccccc1)NC(=O)[C@@H](NC(=O)CNC(=O)[C@H](CCC(=O)O)NC(=O)CNC(=O)[C@@H](N)Cc1cnc[nH]1)[C@@H](C)O)[C@@H](C)O)C(C)C)C(=O)N[C@@H](C)C(=O)N[C@@H](Cc1c[nH]c2ccccc12)C(=O)N[C@@H](CC(C)C)C(=O)N[C@H](C(=O)N[C@@H](CCCCN)C(=O)NCC(=O)N[C@@H](CCCNC(=N)N)C(N)=O)C(C)C` (stereo partly drawn), the concentration for a half-maximal effect (EC50) in data set [1] is 0.0143 nM. The Activity in data set [2] was 37.4%.
